# Test results reported in ChEMBL document CHEMBL4689842, “EUbOPEN Chemogenomics Library wave 1” (2021).
# Several values for one entry are separate records, joined by “and”; a condition that tells them apart may be missing. Identical values can stand only once.
# System: U2OS
# Experiment: Multiplex assay against U2OS
# Type: toxicity, cell-based
# Conditions: human
# Method in brief: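 Per cents of healthy-nucleus cells form the tubulin, mitochondrial-mass and membrane-permeability phenotype values. Live cells were stained at seeding with Hoechst33342, BioTracker Green Microtubule Cytoskeleton Dye, MitoTracker Red and Annexin V Alexa Fluor 680. After compound addition they were imaged on a CQ1 microscope at 37°C and 5% CO2, and CellPathfinder machine-learning gating split them into Hoechst high-intensity objects or normal cells, normal cells into healthy, pyknosed or fragmented nuclei, and pyknosed cells into mitotic or apoptotic.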
# [1] = 12 h, 1 µM, compound concentration 1 uM, replicate 1
# [2] = 12 h, 1 µM, compound concentration 1 uM, replicate 2
# [3] = 12 h, 10 µM, compound concentration 10 uM, replicate 1
# [4] = 12 h, 10 µM, compound concentration 10 uM, replicate 2
# [5] = 24 h, 1 µM, compound concentration 1 uM, replicate 1
# [6] = 24 h, 1 µM, compound concentration 1 uM, replicate 2
# [7] = 24 h, 10 µM, compound concentration 10 uM, replicate 1
# [8] = 24 h, 10 µM, compound concentration 10 uM, replicate 2
# [9] = 48 h, 10 µM, compound concentration 10 uM, replicate 1
# [10] = 48 h, 10 µM, compound concentration 10 uM, replicate 2
# [11] = 48 h, 1 µM, compound concentration 1 uM, replicate 1
# [12] = 48 h, 1 µM, compound concentration 1 uM, replicate 2
structure (smiles),measurement,setting,value
COCC(=O)NC/C=C/c1ccc2ncnc(Nc3ccc(Oc4ccc(C)nc4)c(C)c3)c2c1 [CP-724714],Population Apoptotic (%),[1],40% and 33%
same,Population Fragmented Nuclei (%),[1],7% and 4%
same,Population Healthy Nuclei (%),[1],80% and 89%
same,Population Hoechst High Intensity Objects (%),[1],3%
same,Population Membrane Permeable-Phenotype (%),[1],42% and 18%
same,Population Mitochondria Different-Phenotype (%),[1],29% and 18%
same,Population Mitotic Cells (%),[1],60% and 66%
same,Population Normal (%),[1],96%
same,Population Pyknosed Nuclei (%),[1],11% and 6%
same,Population Tubulin-Different-Phenotype (%),[1],18%
same,Total Cell Count,[1],178 and 153
same,Population Fragmented Nuclei (%),[2],3% and 8%
same,Population Healthy Nuclei (%),[2],82% and 87%
same,Population Hoechst High Intensity Objects (%),[2],6% and 4%
same,Population Membrane Permeable-Phenotype (%),[2],49% and 27%
same,Population Mitochondria Different-Phenotype (%),[2],43% and 20%
same,Population Mitotic Cells (%),[2],53% and 100%
same,Population Normal (%),[2],93% and 95%
same,Total Cell Count,[2],95 and 141
same,Population Apoptotic (%),[3],51%
same,Population Fragmented Nuclei (%),[3],17%
same,Population Healthy Nuclei (%),[3],62%
same,Population Hoechst High Intensity Objects (%),[3],13%
same,Population Membrane Permeable-Phenotype (%),[3],35%
same,Population Mitochondria Different-Phenotype (%),[3],87%
same,Population Mitotic Cells (%),[3],48%
same,Population Normal (%),[3],86%
same,Population Pyknosed Nuclei (%),[3],20%
same,Total Cell Count,[3],167
same,Population Apoptotic (%),[4],80%
same,Population Fragmented Nuclei (%),[4],18%
same,Population Healthy Nuclei (%),[4],63%
same,Population Hoechst High Intensity Objects (%),[4],11%
same,Population Membrane Permeable-Phenotype (%),[4],37%
same,Population Mitochondria Different-Phenotype (%),[4],94%
same,Population Mitotic Cells (%),[4],20%
same,Population Normal (%),[4],88%
same,Population Pyknosed Nuclei (%),[4],18%
same,Population Tubulin-Different-Phenotype (%),[4],100%
same,Total Cell Count,[4],62
same,Population Apoptotic (%),[5],50% and 38%
same,Population Fragmented Nuclei (%),[5],10% and 2%
same,Population Healthy Nuclei (%),[5],71% and 90%
same,Population Hoechst High Intensity Objects (%),[5],1% and 2%
same,Population Mitotic Cells (%),[5],50% and 61%
same,Population Normal (%),[5],98% and 97%
same,Population Pyknosed Nuclei (%),[5],17%
same,Total Cell Count,[5],186 and 209
same,Population Apoptotic (%),[6],62% and 36%
same,Population Fragmented Nuclei (%),[6],8% and 3%
same,Population Healthy Nuclei (%),[6],75% and 89%
same,Population Hoechst High Intensity Objects (%),[6],3% and 7%
same,Population Membrane Permeable-Phenotype (%),[6],40% and 20%
same,Population Mitochondria Different-Phenotype (%),[6],53% and 26%
same,Population Mitotic Cells (%),[6],37% and 63%
same,Population Normal (%),[6],96% and 92%
same,Population Pyknosed Nuclei (%),[6],15% and 6%
same,Total Cell Count,[6],106 and 180
same,Population Apoptotic (%),[7],60%
same,Population Fragmented Nuclei (%),[7],20%
same,Population Healthy Nuclei (%),[7],45%
same,Population Hoechst High Intensity Objects (%),[7],8%
same,Population Membrane Permeable-Phenotype (%),[7],46%
same,Population Mitochondria Different-Phenotype (%),[7],98%
same,Population Mitotic Cells (%),[7],39%
same,Population Normal (%),[7],91%
same,Population Pyknosed Nuclei (%),[7],33%
same,Population Tubulin-Different-Phenotype (%),[7],100%
same,Total Cell Count,[7],156
same,Population Fragmented Nuclei (%),[8],16%
same,Population Healthy Nuclei (%),[8],54%
same,Population Hoechst High Intensity Objects (%),[8],11%
same,Population Membrane Permeable-Phenotype (%),[8],51%
same,Population Mitochondria Different-Phenotype (%),[8],96%
same,Population Mitotic Cells (%),[8],40%
same,Population Normal (%),[8],88%
same,Population Pyknosed Nuclei (%),[8],28%
same,Total Cell Count,[8],60
same,Population Apoptotic (%),[9],76%
same,Population Fragmented Nuclei (%),[9],22%
same,Population Healthy Nuclei (%),[9],44%
same,Population Hoechst High Intensity Objects (%),[9],4%
same,Population Membrane Permeable-Phenotype (%),[9],57%
same,Population Mitochondria Different-Phenotype (%),[9],91%
same,Population Mitotic Cells (%),[9],23%
same,Population Normal (%),[9],95%
same,Population Pyknosed Nuclei (%),[9],32%
same,Population Tubulin-Different-Phenotype (%),[9],100%
same,Total Cell Count,[9],163
same,Population Apoptotic (%),[10],45%
same,Population Fragmented Nuclei (%),[10],14%
same,Population Healthy Nuclei (%),[10],52%
same,Population Hoechst High Intensity Objects (%),[10],14%
same,Population Membrane Permeable-Phenotype (%),[10],84%
same,Population Mitochondria Different-Phenotype (%),[10],96%
same,Population Mitotic Cells (%),[10],55%
same,Population Normal (%),[10],85%
same,Total Cell Count,[10],71
CCOC(=O)c1c(C)[nH]c2ccc3c(c12)CN1CCc2cc(OC)ccc2C1O3 (stereo unspecified),Population Apoptotic (%),[1],72%
same,Population Fragmented Nuclei (%),[1],9%
same,Population Healthy Nuclei (%),[1],81%
same,Population Hoechst High Intensity Objects (%),[1],5%
same,Population Membrane Permeable-Phenotype (%),[1],6%
same,Population Mitochondria Different-Phenotype (%),[1],78%
same,Population Mitotic Cells (%),[1],27%
same,Population Normal (%),[1],94%
same,Population Pyknosed Nuclei (%),[1],8%
same,Population Tubulin-Different-Phenotype (%),[1],72%
same,Total Cell Count,[1],123
same,Population Apoptotic (%),[2],9%
same,Population Healthy Nuclei (%),[2],76%
same,Population Hoechst High Intensity Objects (%),[2],9%
same,Population Membrane Permeable-Phenotype (%),[2],3%
same,Population Mitochondria Different-Phenotype (%),[2],70%
same,Population Mitotic Cells (%),[2],90%
same,Population Normal (%),[2],90%
same,Population Pyknosed Nuclei (%),[2],14%
same,Population Tubulin-Different-Phenotype (%),[2],62%
same,Total Cell Count,[2],65
same,Population Apoptotic (%),[3],73%
same,Population Fragmented Nuclei (%),[3],9%
same,Population Healthy Nuclei (%),[3],68%
same,Population Hoechst High Intensity Objects (%),[3],5%
same,Population Membrane Permeable-Phenotype (%),[3],68%
same,Population Mitotic Cells (%),[3],26%
same,Population Normal (%),[3],94%
same,Total Cell Count,[3],135
same,Population Apoptotic (%),[4],80%
same,Population Fragmented Nuclei (%),[4],2%
same,Population Healthy Nuclei (%),[4],75%
same,Population Hoechst High Intensity Objects (%),[4],11%
same,Population Membrane Permeable-Phenotype (%),[4],70%
same,Population Mitochondria Different-Phenotype (%),[4],100%
same,Population Mitotic Cells (%),[4],20%
same,Population Normal (%),[4],88%
same,Population Pyknosed Nuclei (%),[4],22%
same,Population Tubulin-Different-Phenotype (%),[4],100%
same,Total Cell Count,[4],84
same,Population Apoptotic (%),[5],41%
same,Population Fragmented Nuclei (%),[5],8%
same,Population Healthy Nuclei (%),[5],79%
same,Population Hoechst High Intensity Objects (%),[5],5%
same,Population Membrane Permeable-Phenotype (%),[5],3%
same,Population Mitochondria Different-Phenotype (%),[5],68%
same,Population Mitotic Cells (%),[5],58%
same,Population Normal (%),[5],94%
same,Population Pyknosed Nuclei (%),[5],12%
same,Population Tubulin-Different-Phenotype (%),[5],40%
same,Total Cell Count,[5],127
same,Population Apoptotic (%),[6],8%
same,Population Fragmented Nuclei (%),[6],9%
same,Population Healthy Nuclei (%),[6],75%
same,Population Membrane Permeable-Phenotype (%),[6],1%
same,Population Mitochondria Different-Phenotype (%),[6],58%
same,Population Mitotic Cells (%),[6],91%
same,Population Pyknosed Nuclei (%),[6],14%
same,Population Tubulin-Different-Phenotype (%),[6],35%
same,Total Cell Count,[6],65
same,Population Apoptotic (%),[7],90%
same,Population Fragmented Nuclei (%),[7],13%
same,Population Healthy Nuclei (%),[7],49%
same,Population Hoechst High Intensity Objects (%),[7],4%
same,Population Membrane Permeable-Phenotype (%),[7],78%
same,Population Mitochondria Different-Phenotype (%),[7],100%
same,Population Mitotic Cells (%),[7],9%
same,Population Normal (%),[7],95%
same,Population Pyknosed Nuclei (%),[7],37%
same,Population Tubulin-Different-Phenotype (%),[7],100%
same,Total Cell Count,[7],143
same,Population Apoptotic (%),[8],89%
same,Population Fragmented Nuclei (%),[8],6%
same,Population Healthy Nuclei (%),[8],52%
same,Population Hoechst High Intensity Objects (%),[8],11%
same,Population Membrane Permeable-Phenotype (%),[8],83%
same,Population Mitotic Cells (%),[8],10%
same,Population Normal (%),[8],88%
same,Population Pyknosed Nuclei (%),[8],41%
same,Total Cell Count,[8],87
same,Population Apoptotic (%),[11],44%
same,Population Fragmented Nuclei (%),[11],7%
same,Population Healthy Nuclei (%),[11],83%
same,Population Hoechst High Intensity Objects (%),[11],2%
same,Population Membrane Permeable-Phenotype (%),[11],1%
same,Population Mitochondria Different-Phenotype (%),[11],22%
same,Population Mitotic Cells (%),[11],55%
same,Population Normal (%),[11],97%
same,Population Pyknosed Nuclei (%),[11],9%
same,Population Tubulin-Different-Phenotype (%),[11],13%
same,Total Cell Count,[11],115
same,Population Apoptotic (%),[12],41%
same,Population Fragmented Nuclei (%),[12],8%
same,Population Healthy Nuclei (%),[12],81%
same,Population Hoechst High Intensity Objects (%),[12],7%
same,Population Membrane Permeable-Phenotype (%),[12],9%
same,Population Mitochondria Different-Phenotype (%),[12],27%
same,Population Mitotic Cells (%),[12],58%
same,Population Normal (%),[12],92%
same,Population Pyknosed Nuclei (%),[12],10%
same,Population Tubulin-Different-Phenotype (%),[12],19%
same,Total Cell Count,[12],67
same,Population Apoptotic (%),[9],100%
same,Population Fragmented Nuclei (%),[9],13%
same,Population Healthy Nuclei (%),[9],50%
same,Population Hoechst High Intensity Objects (%),[9],6%
same,Population Membrane Permeable-Phenotype (%),[9],88%
same,Population Mitotic Cells (%),[9],0%
same,Population Normal (%),[9],93%
same,Population Pyknosed Nuclei (%),[9],35%
same,Population Tubulin-Different-Phenotype (%),[9],100%
same,Total Cell Count,[9],196
same,Population Apoptotic (%),[10],84%
same,Population Fragmented Nuclei (%),[10],14%
same,Population Healthy Nuclei (%),[10],45%
same,Population Hoechst High Intensity Objects (%),[10],14%
same,Population Membrane Permeable-Phenotype (%),[10],81%
same,Population Mitochondria Different-Phenotype (%),[10],100%
same,Population Mitotic Cells (%),[10],15%
same,Population Normal (%),[10],85%
same,Population Pyknosed Nuclei (%),[10],39%
same,Population Tubulin-Different-Phenotype (%),[10],95%
same,Total Cell Count,[10],121
